# M4 antag: blocks acetylcholine activation of human M4 receptor; hit rate 0.73% among 360,000; P08173; inhibition, % at 3 µM; CHO-hM4 cells, ACh EC80, Fluo-8 calcium fluorescence;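 active means inhibition above its plate's cutoff, the mean inhibition of sample wells plus 3 SD, cut at about 27% in these data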;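 further: 0% = acetylcholine EC80 with DMSO and 100% = DMSO without agonist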
# Target sequence (P08173 whole entry, looked up): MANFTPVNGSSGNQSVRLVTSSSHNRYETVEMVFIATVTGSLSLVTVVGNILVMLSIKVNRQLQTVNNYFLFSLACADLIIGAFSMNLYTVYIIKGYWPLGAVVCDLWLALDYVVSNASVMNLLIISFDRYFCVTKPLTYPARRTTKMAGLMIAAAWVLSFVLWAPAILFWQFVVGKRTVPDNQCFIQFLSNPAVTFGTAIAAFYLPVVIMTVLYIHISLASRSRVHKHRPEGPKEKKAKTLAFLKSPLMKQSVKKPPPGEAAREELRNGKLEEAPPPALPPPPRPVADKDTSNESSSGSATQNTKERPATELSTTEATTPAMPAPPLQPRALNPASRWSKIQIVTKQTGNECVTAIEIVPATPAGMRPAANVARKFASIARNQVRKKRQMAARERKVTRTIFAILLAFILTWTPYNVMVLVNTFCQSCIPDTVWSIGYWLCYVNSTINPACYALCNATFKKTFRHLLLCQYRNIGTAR
# CHRM4 PAM: potentiates acetylcholine response at human M4 receptor. P08173. CHO-K1 hM4/Gqi5, Fluo-8 calcium fluorescence, ACh EC20; 0% = ACh EC20, 100% = maximal ACh. activation, % at 3 µM. hit rate 0.4% among 360,000. AID 624126;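 active means activation above its plate's cutoff, the mean activation of sample wells plus 3 SD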
# M4 ag: agonists of human muscarinic M4 receptor (CHRM4) | P08173 | CHO-K1 hM4/Gqi5, Fluo-8 calcium fluorescence; vehicle 0%, full acetylcholine response 100% | activation, % at 3 µM | hit rate 0.14% among 360,000;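 active means activation above the run mean over all test wells plus 3 SD, cut at about 32% in these data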;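 further: peak over basal fluorescence ratio per well then scaled between controls; 0% = DMSO wells and 100% = acetylcholine at EC100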
# M5 ag: CHRM5 agonism in calcium assay. activation, % at 3 µM. hit rate 0.19% among 360,000. P08912. CHO-K1 hM5 cells, Fluo-8 calcium fluorescence; 0% DMSO wells, 100% maximal acetylcholine response. AID 624037;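 active means activation above the run's mean over test compounds plus 3 SD, cut at about 23% in these data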;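 further: signal is peak over basal fluorescence ratio across the kinetic read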
# M5 antag: blocks acetylcholine activation of human M5 receptor; inhibition, % at 3 µM; AID 624040; CHO-hM5 cells, Fluo-8 calcium fluorescence, ACh EC80; P08912; hit rate 0.59% among 360,000;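 active means inhibition above a per-plate cutoff, the mean of that plate's test compounds plus 3 SD, cut at about 27% in these data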;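 further: 0% = acetylcholine EC80 with DMSO and 100% = DMSO without agonist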
# CHRM5 PAM: potentiates acetylcholine response at human M5 receptor; P08912; activation, % at 3 µM; CHO-K1 hM5, Fluo-8 calcium, ACh EC20 PAM; 0% = ACh EC20, 100% = ACh EC100; hit rate 0.3% among 360,000;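 active means activation above the run cutoff, the mean activation of all test compounds plus 3 SD, cut at about 18% in these data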
#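 system = human M5 receptor in CHO-K1 cells | compound = one concentration, 3 µM final (nominal) | schedule = Post-acetylcholine fluorescence recording 140 s | signal = Fluo-8 calcium dye fluorescence, kinetic read | benchmarks = low control EC20 acetylcholine (0%), high control EC100 acetylcholine (100%) | repeats = singlicate, one well per test compound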
# Starred values were filed as active, the others as inactive. A selection: hits, their analogues and other compounds. The true share with any hit is near 1.8%.
SMILES,M4 antag,CHRM4 PAM,M4 ag,M5 ag,M5 antag,CHRM5 PAM
COc1ccc(OC)c(/C=C2/Sc3ccccc3C2=O)c1,19,-5,27,63*,43*,-23
CCc1nn(CC(=O)NC(C)CCc2ccccc2)c(=O)c2cc3cc(F)ccc3n12 (centres undefined),1,-3,2,-4,10,-3
O=C(c1ccc(N2C(=O)CCC2=O)cc1)N1CCCSC1=Nc1ccccc1,-16,1,1,-2,-12,3
CCCCCn1nnc2c(=O)oc3ccccc3c21,-5,28*,2,-2,0,3
C=CC(O)(C#CCN(CC)CC)c1ccccc1 (centres undefined),12,-15,1,-6,15,-23
CNCCCC1Sc2ccccc2Oc2ccccc21 (centres undefined),8,-11,4,-14,13,-36
O=C1NC[C@H](c2ccccc2)OC(=O)[C@@H](Cc2ccc(F)cc2)CC/C=C/C[C@H]1CC(=O)N(CCO)Cc1ccccc1,20,-12,26,5,21,-39
Cc1noc(C)c1S(=O)(=O)NC(=O)C1(C)CCN1C(=O)CC(c1ccccc1)c1ccccc1 (centres undefined),1,-3,1,0,-5,0
CCc1nnc(NC(=O)CSc2nc3ccccc3o2)s1,-8,8,1,-1,6,-5
Cc1cccc(OCc2n(CC(=O)OC3CC(C)CCC3C(C)C)c3ccccc3[n+]2C)c1 (centres undefined),39*,-17,3,-9,40*,-20
CC1=[N+](C)c2c(ccc3cccnc23)C1(C)C,35*,-19,13,2,37*,-18
Cc1nnsc1C(=O)NC1CCCc2c1cnn2-c1ccccc1F (centres undefined),3,-1,10,6,8,-9
CCOc1ccc(NC(=O)CN(C)C(=O)c2cccnc2Sc2ccc(C)c(C)c2)cc1OCC,-7,4,5,2,-2,22*
O=C(O)Cn1c(C(F)(F)F)nc2ccccc21,32*,20,1,3,0,2
COC(=O)Cc1ccc(OC2(C)CCN(Cc3csc4ccccc34)C2)cc1 (centres undefined),54*,-13,1,-2,7,-19
Brc1cccc(OCCCCN2CCCCC2)c1,53*,-39,3,-7,21,-20
C[C@@H]1CN([C@H](C)CO)C(=O)Cc2cc(NC(=O)Nc3ccccc3)ccc2O[C@@H]1CN(C)C(=O)Nc1ccc2c(c1)OCO2,7,9,0,1,10,5
CC(C)C[C@H]1CNC(=S)N1CC1CCN(CCCC2CCCC2)CC1,34*,-14,1,-3,17,-18
O=C1Nc2ccccc2-n2nnnc2C1N1CCN(c2ccc(C(F)(F)F)cc2[N+](=O)[O-])CC1 (centres undefined),2,0,27,24*,8,2
O=S1(=O)CCN(C2CC2)CC1,5,-3,-1,0,6,-3
Cc1cc(NC(=O)CSCC(=O)Nc2ccc(Cl)c(C(F)(F)F)c2)no1,-5,0,4,2,10,-8
O=C(Nc1ccc(F)cc1)C1CCCN(S(=O)(=O)c2cccc3nonc23)C1 (centres undefined),-18,3,3,-1,5,1
CN(CC(=O)Nc1ccc(C#N)cc1)Cc1ccc(Cl)cc1Cl,17,-21,2,-6,27*,-23
Cc1nnsc1SCCNC(=O)Nc1ccc(Cl)cc1,9,-3,14,4,32*,-22
C/C(=N/OC(=O)c1c(-c2ccccc2Cl)noc1C)c1cnccn1,34*,-21,4,-15,4,-33
SMILES,M4 antag,CHRM4 PAM,M4 ag,M5 ag,M5 antag,CHRM5 PAM
Cc1csc(/C(C#N)=N/O)n1,-3,14,2,3,3,-1
Cc1cccc(C(O)c2ncc(-c3cccc(C(F)(F)F)c3)[nH]2)c1C (centres undefined),-17,7,4,0,4,-4
COc1ccc(CN2C(=O)CNC2=S)cc1,6,-6,0,-6,0,2
COc1ccnc2c1c(=O)n(Cc1ccc(Cl)cc1)c(=O)n2C,-1,3,2,-1,-1,0
CCCSc1nc(NCc2ccco2)c2c3c(sc2n1)COC(C)(C)C3,5,43*,-1,4,-3,4
CCN1CCCC(OC(=O)C(c2ccccc2)c2ccccc2)C1 (centres undefined),32*,-17,1,-1,57*,-18
C[C@H]1CC[C@@]2(O[C@@H](CCO)C[C@H](O)[C@H]2O)O1,-3,9,0,4,2,3
Cc1cc(-c2ccccc2)n(-c2ccc(C(=O)N3CCN(c4ncccn4)CC3)cc2)n1,32*,-8,11,0,5,-14
Cc1sc2ncn(CC(=O)N3CCC(C(N)=O)CC3)c(=O)c2c1S(=O)(=O)N1CC(C)CC(C)C1 (centres undefined),-18,15*,3,-3,16,-5
N#C/C(=C\c1cccc(O)c1)C(=O)Nc1ccc2c(c1)OCCO2,-12,-1,0,-2,4,6
COc1ccc(/C=C/CN2CCCC(CCC(=O)NCc3ccc(F)c(F)c3)C2)cc1 (centres undefined),71*,-22,2,-10,7,-12
Cc1ccc(C)c(OCCn2cc(C(=O)O)c3ccccc32)c1,1,0,17,1,23,-9
COc1ccc(NC(=O)C2CCN(S(C)(=O)=O)CC2)c(OC)c1,-1,1,0,0,-1,-4
CC(C)c1ccc(-c2nc(N3CCCC3)nc3n[nH]c(N)c23)cc1,-5,12,1,3,-2,54*
Cc1nn(-c2nc3ccccc3s2)c(C)c1Oc1ccccc1O,32*,-30,37*,3,0,-8
CCN(C1CCCCC1)S(=O)(=O)c1ccc(S(=O)(=O)NCc2ccncc2)cc1,24,-13,25,11,29*,-26
CCOc1ccc(NC(=O)CN(C)C(=O)COc2cccc3c2OC(C)(C)C3)cc1OCC,7,1,-1,0,4,11

# From PubChem
